Laboratory results from ChEMBL document CHEMBL1122504, “Heterocyclic Quinones. 4. A new highly cytotoxic drug: 6,7-bis(1-aziridinyl)-5,8-quinazolinedione” (1983).

Key:
[1] = system: P388; assay: MST of treated animal over control when administered at a dose of 10 mg/kg intraperitoneally on Q04Dx03 treatment schedule; type: functional, Mus musculus; conditions: route intraperitoneal
Procedure, shortened: (§1)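 P388 leukaemia: DBA/2 mice inoculated with 10^6 cells on day 0; treatment began day 1 at the stated route and schedule. Drug was dissolved in 0.15 M NaCl saline. The read-out was median survival time (MST, days), with toxicity taken as survivors on day 5. T/C% = treated MST/control MST × 100; ≥125% is considered significant.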

[2] = system: P388; assay: Median survival time of P388 lymphocytic leukemia cell line after a dose of 20 mg/kg administered intraperitoneally on Q01Dx01 treatment schedule; type: functional, Mus musculus; conditions: route intraperitoneal; procedure, shortened: as §1
[3] = system: Salmonella typhimurium; assay: Mutagenesis test was performed at 0.3 uM concentration in Salmonella Typhimurium TA 100; type: functional, Salmonella enterica subsp. enterica serovar Typhimurium
Procedure, shortened: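 Salmonella typhimurium his auxotrophs TA98 and TA100 were tested by liquid suspension without metabolic activation. Overnight Oxoid nutrient broth cultures were subcultured, grown 2 h, then exposed to drug for 5 h. Cells were washed, resuspended to A650 2.50, and plated in top agar (0.6% agar, 0.6% NaCl). His+ revertants per plate were counted after 48 h at 37 °C; values are means of three assays.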

Q: Which T/C [1] does the source give for `O=C1C(N2CC2)=C(N2CC2)C(=O)c2ncncc21` here?
A: The T/C was 132%.

Q: What about the MST [2] of the same compound?
A: The MST was 9.5 days.

Q: What about the Revertants/plate [3] of the same compound?
A: Its Revertants/plate is 76.
